The test system of one data set is dengue virus type 2. The data set can be described thus: Antiviral activity against Dengue virus 2 Rega infected in African green monkey Vero cells assessed as reduction in viral yield after 4 days by qRT-PCR analysis. In kind it is functional, organism-based. Put shortly:
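Virus yield reduction in Vero cells (seeded 5×10^4/well). Next day infected with DENV (MOI 0.01) in assay medium (MEM, 2% FBS, 0.075% bicarbonate, 2 mM L-glutamine). After 1 h, input virus was removed and cells rinsed 3 times. Medium with 3- or 5-fold compound serial dilutions was then added. Incubation was 4 days (DENV-2, DENV-4) or 7 days (DENV-1, DENV-3). Supernatant viral RNA was measured by RT-qPCR, and EC50 obtained by logarithmic interpolation.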
(In general: In qPCR the cycle at which signal appears reflects the starting amount.)

A short description of data set [1]: (§1) Cytotoxicity against African green monkey Vero cells assessed as cell growth inhibition after 4 days by MTS/PMS method. In kind it is cell-based. The note with it: chlorocebus sabaeus, Vero cells. Put shortly: (§2)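 Cytotoxicity run as in the yield assay, but without virus. Vero cells (5×10^4/well) were exposed to 3- or 5-fold serial dilutions in MEM with 2% FBS. Viability was read by the MTS/PMS colorimetric method. CC50 was derived by logarithmic interpolation.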

A short description of data set [2]: Solubility of the compound in DMSO solution at pH 7.4. In kind it is physicochemical. The gist of the method: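 Solubility measured at pH 7.4, starting from a DMSO solution.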
Data set [3] in a line: Drug metabolism in human liver microsomes after 15 mins. It counts as ADME, microsome. The note with it: for metabolised at 0.25 h: liver microsomes, read-out: Drug metabolism. Put shortly: (§3)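 Percentage of compound metabolized after 15 min incubation with human or rat liver microsomes.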
The nature of data set [4]: Drug metabolism in rat liver microsomes after 15 mins. It counts as ADME, microsome. The note with it: for metabolised at 0.25 h: liver microsomes, read-out: Drug metabolism. The gist of the method: as §3
On the technique in general: Liver microsomes are a subcellular fraction often used to study metabolism.

Another data set concerns Vero. The description is as §1. The note with it: chlorocebus sabaeus, vero, 96 h. It counts as cell-based. The gist of the method:
as §2

pEC50: −log10 of the molar value. ≈ marks a conversion by molar mass, not a printed value.

By pEC50 is commonly meant the negative decadic logarithm of the EC50, by convention in mol/L. What is called CC50 is the concentration giving 50% cytotoxicity. For orientation: solubility means the concentration that dissolves in the medium under given conditions.

On to `COc1cc(NC(C(=O)c2c[nH]c3ccccc23)c2ccccc2)cc(OCCCO)c1` (stereo not drawn), for which the pEC50 in the data set on dengue virus type 2 (Dengue virus, Rega, Vero, 96 h) is 7.07. The CC50 at 96 h in data set [1] was 50 µM. In addition, the solubility in data set [2] (read-out: solubility) was 30 µM (≈ 12.9 µg/mL). In addition, the metabolised at 0.25 h in data set [3] was 8%; in data set [4], 67%.
On to `COc1cccc(NC(C(=O)c2c[nH]c3ccccc23)c2ccccc2C)c1` (stereo not drawn), for which, in the data set with dengue virus type 2 (Dengue virus, Rega, Vero, 96 h), the pEC50 is 7.02. Moreover, the CC50 at 96 h in data set [1] was 14 µM.
On to `COc1cccc(NC(C(=O)c2c[nH]c3ccccc23)c2cccnc2)c1` (stereo not drawn), for which the negative-log EC50 (pEC50) in the data set with dengue virus type 2 (Dengue virus, Rega, Vero, 96 h) is 6.86. Besides, the CC50 at 96 h in data set [1] was found to be 71 µM.
For `COc1cccc(NC(C(=O)c2c[nH]c3ccc(F)cc23)c2ccccc2)c1` (stereo not drawn), the negative-log EC50 (pEC50) with dengue virus type 2 (Dengue virus, Rega, Vero, 96 h) was 7.47. The CC50 at 96 h in data set [1] came out at 13 µM.
With `COc1cccc(NC(C(=O)c2c[nH]c3cccc(F)c23)c2ccccc2)c1` (stereo not drawn), the pEC50 in the data set with dengue virus type 2 (Dengue virus, Rega, Vero, 96 h) was 6.91. Moreover, the CC50 at 96 h in data set [1] is 21 µM.
`COc1ccc(OC)c(NC(C(=O)c2c[nH]c3ccccc23)c2ccccc2)c1` (stereo not drawn): in the data set on dengue virus type 2 (Dengue virus, Rega, Vero, 96 h), the pEC50 is 5.60. For the same compound, in data set [1], the half-maximal cytotoxic concentration (CC50) at 96 h turned out to be 15 µM.
For `O=C(c1c[nH]c2ccccc12)C(Nc1cccc(F)c1)c1ccccc1` (stereo not drawn) the same measures were 5.62 and 12 µM.
In the same order, the values of `CS(=O)(=O)c1cccc(NC(C(=O)c2c[nH]c3ccccc23)c2ccccc2)c1` (stereo not drawn) are 5.19 and 65 µM.
In the same order, the values of `COc1cccc(NC(C(=O)c2c[nH]c3ccccc23)c2cnccn2)c1` (stereo not drawn) are 6.08 and 65 µM.
With `COc1cccc(NC(C(=O)c2c[nH]c3ccccc23)c2ccc(C)nc2)c1` (stereo not drawn), the pEC50 in the data set on dengue virus type 2 (Dengue virus, Rega, Vero, 96 h) is 7.14. The CC50 at 96 h in data set [1] is 73 µM.
As for `COc1cncc(NC(C(=O)c2c[nH]c3ccccc23)c2ccccc2)n1` (stereo not drawn), the pEC50 with dengue virus type 2 (Dengue virus, Rega, Vero, 96 h) was 6.32. Besides, the 50% cytotoxic concentration (CC50) at 96 h in data set [1] turned out to be 68 µM.
Regarding `COc1cc(NC(C(=O)c2c[nH]c3ccccc23)c2ccc(F)cc2)cc(OCCO)c1` (stereo not drawn), the pEC50 in the data set on dengue virus type 2 (Dengue virus, Rega, Vero, 96 h) was 7.89. Moreover, the CC50 at 96 h in data set [1] amounted to 46 µM. Moreover, in data set [2] (read-out: solubility), the solubility was found to be 27 µM (≈ 11.7 µg/mL). The metabolised at 0.25 h amounted to 7% in data set [3] and 23% in data set [4].
Turning to `COc1cccc(NC(C(=O)c2c[nH]c3ccccc23)c2ccc(C)cc2)c1` (stereo not drawn), the negative-log EC50 (pEC50) with dengue virus type 2 (Dengue virus, Rega, Vero, 96 h) was 7.66. In addition, in data set [1], the CC50 at 96 h was 20 µM.
Take `COc1cccc(NC(C(=O)c2c[nH]c3ccccc23)c2cc(C)on2)c1` (stereo not drawn): the negative-log EC50 (pEC50) with dengue virus type 2 (Dengue virus, Rega, Vero, 96 h) was 6.23. In addition, in data set [1], the CC50 at 96 h stood at 50 µM.
`COc1cccc(NC(C(=O)c2c[nH]c3cc(F)ccc23)c2ccccc2)c1` (stereo not drawn): the pEC50 in the data set on dengue virus type 2 (Dengue virus, Rega, Vero, 96 h) is 7.35. Besides, the CC50 at 96 h in data set [1] worked out at 15 µM.
Turning to `COc1cccc(NC(C(=O)c2c[nH]c3c(F)cccc23)c2ccccc2)c1` (stereo not drawn), the pEC50 in the data set with dengue virus type 2 (Dengue virus, Rega, Vero, 96 h) is 7.24. In data set [1], the CC50 at 96 h is 14 µM.
On to `COc1cccc(NC(C(=O)c2c[nH]c3ccccc23)c2ccco2)c1` (stereo not drawn), for which the pEC50 in the data set with dengue virus type 2 (Dengue virus, Rega, Vero, 96 h) is 6.53. Also, the CC50 at 96 h in data set [1] was found to be 16 µM.
In the case of `O=C(c1c[nH]c2ccccc12)C(Nc1cccc(OC(F)(F)F)c1)c1ccccc1` (stereo not drawn), the negative logarithm of the EC50 (pEC50) with dengue virus type 2 (Dengue virus, Rega, Vero, 96 h) is 6.03. For the same compound, the CC50 at 96 h in data set [1] stood at 5 µM.
With `COc1cccc(NC(C(=O)c2c[nH]c3ccccc23)c2ccccc2)c1OC` (stereo not drawn), the pEC50 in the data set on dengue virus type 2 (Dengue virus, Rega, Vero, 96 h) is 5.38. In data set [1], the CC50 at 96 h was greater than 129 µM.
For `COc1cccc(NC(C(=O)c2c[nH]c3ccccc23)c2ccc(F)cc2)c1` (stereo not drawn) the same measures were 7.60 and 14 µM.
In the case of `COc1cccc(NC(C(=O)c2c[nH]c3ccccc23)c2ccc(S(C)(=O)=O)cc2)c1` (stereo not drawn), the pEC50 with dengue virus type 2 (Dengue virus, Rega, Vero, 96 h) was 5.80. The CC50 at 96 h in data set [1] is greater than 115 µM.
Regarding `COc1cccc(NC(C(=O)c2c[nH]c3ccccc23)c2cncnc2)c1` (stereo not drawn), the pEC50 with dengue virus type 2 (Dengue virus, Rega, Vero, 96 h) was 6.41. The CC50 at 96 h in data set [1] worked out at 100 µM.
On to `COc1cc(NC(C(=O)c2c[nH]c3c(CCS(C)(=O)=O)cccc23)c2ccccc2)cc(OC)c1` (stereo not drawn), for which the negative logarithm of the EC50 (pEC50) with dengue virus type 2 (Dengue virus, Rega, Vero, 96 h) is 6.39. Also, the CC50 at 96 h in data set [1] is greater than 102 µM.
As for `COc1cccc(NC(C(=O)c2c[nH]c3ccccc23)c2ccccc2)n1` (stereo not drawn), the pEC50 with dengue virus type 2 (Dengue virus, Rega, Vero, 96 h) was 6.54. The half-maximal cytotoxic concentration (CC50) at 96 h in data set [1] turned out to be 16 µM.
For `O=C(c1c[nH]c2ccccc12)C(Nc1cccnc1)c1ccccc1` (stereo not drawn) the same measures were 5.30 and 54 µM.
In the case of `COc1cc(NC(C(=O)c2c[nH]c3ccccc23)c2ccccc2)cc(OCCO)c1` (racemic), in the data set with dengue virus type 2 (vero), the pEC50 is 7.23. Further, the half-maximal cytotoxic concentration (CC50) in the data set with Vero was determined as 47 µM. Besides, the solubility in data set [2] was determined as 60 µM (≈ 25 µg/mL). For the same compound, the Drug metabolism in data set [3] (microsomes, 0.25 h) amounted to 13%; in data set [4] (microsomes, 0.25 h) it was 37%.
For `COc1cc(NC(C(=O)c2c[nH]c3ccccc23)c2ccccc2)cc(OCCO)c1` (single isomer, unassigned; (-)), in the data set on dengue virus type 2 (vero), the pEC50 is 6.34. The CC50 in the data set with Vero is 77 µM.

Source of the values: ChEMBL document CHEMBL4196174, “Discovery of Indole Derivatives as Novel and Potent Dengue Virus Inhibitors” (J Med Chem, 2018).
